Most compounds without a hit are left out; they make up all but 1.4% or so of the library.
Furin inhibitor: inhibitors of human furin; purified furin, fluorogenic substrate cleavage; inhibition, % at 20 µM or 30 µM; actives 0.061% (n = 220,000); in the data active = inhibition above about 25%
FXIa inh 1536: blocks human coagulation factor XIa protease activity; AID 798; actives 0.14% (n = 220,000); inhibition, % at 5 µM; purified FXIa, Boc-Glu-Ala-Arg-AMC fluorogenic substrate; P03951;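 active = inhibition of at least 40%; inactive = inhibition below 40%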;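 note: fluorescence of freed AMC excited at 355 nm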
Target sequence (P03951 19-387 limits assumed): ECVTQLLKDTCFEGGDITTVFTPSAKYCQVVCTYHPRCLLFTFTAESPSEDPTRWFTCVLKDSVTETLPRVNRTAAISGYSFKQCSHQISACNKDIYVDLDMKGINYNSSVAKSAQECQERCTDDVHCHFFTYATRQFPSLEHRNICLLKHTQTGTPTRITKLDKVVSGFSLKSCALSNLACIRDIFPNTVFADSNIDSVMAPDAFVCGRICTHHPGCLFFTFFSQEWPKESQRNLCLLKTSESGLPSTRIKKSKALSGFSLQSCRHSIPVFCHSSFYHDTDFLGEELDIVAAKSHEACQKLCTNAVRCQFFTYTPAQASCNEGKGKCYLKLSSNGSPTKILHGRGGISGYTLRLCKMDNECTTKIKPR
Target sequence (P03951 388-625 limits assumed): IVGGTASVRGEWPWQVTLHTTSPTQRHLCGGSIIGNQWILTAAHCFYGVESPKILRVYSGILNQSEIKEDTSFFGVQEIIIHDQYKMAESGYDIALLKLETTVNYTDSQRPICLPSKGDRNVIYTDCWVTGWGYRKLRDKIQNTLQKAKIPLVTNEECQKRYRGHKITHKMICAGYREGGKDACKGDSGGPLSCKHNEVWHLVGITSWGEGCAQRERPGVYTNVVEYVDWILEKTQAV
FXIIa inh: blocks human coagulation factor XIIa protease activity; P00748; purified FXIIa, Boc-QGR-AMC fluorogenic substrate, 2 h; inhibition, % at 5 µM; actives 0.3% (n = 220,000); in the data active = inhibition above about 40%
KLK5 inh: blocks human kallikrein 5 protease activity; AID 873; inhibition, % at 5 µM; recombinant hK5, fluorogenic AMC substrate cleavage; actives 0.59% (n = 210,000);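 active = inhibition of 40% or more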
m-calpain inh: blocks pig calpain II enzyme activity. purified calpain II, fluorogenic peptide substrate, 30 min. inhibition, % at 16 µM. actives 0.37% (n = 220,000). AID 1236;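 active = inhibition above about 50%, limit read from the data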
Thrombin inh: inhibitors of human thrombin; inhibition, % at 5 µM; actives 0.26% (n = 220,000); alpha-thrombin, Boc-VPR-AMC fluorogenic substrate cleavage; P00734;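 active = inhibition at or above 40%; inactive = inhibition below 40%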
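Test system: human alpha-thrombin; medium: pH 7.5 Tris-saline with Tween 20; times: reaction at room temperature; signal: AMC fluorescence at 355 nm excitation and 460 nm emission; also added: Boc-VPR-AMC substrate, 15 µM final; dosing: one concentration per compound, 5 µM, with 0.2% DMSO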
Hits are given with their value; 0 = inactive; - = not tested or not shown.

SMILES	Furin inhibitor	FXIa inh 1536	FXIIa inh	KLK5 inh	m-calpain inh	Thrombin inh
O=S(=O)([N-]c1nc2ccccc2nc1-n1cc[n+](Cc2ccccc2)c1)c1ccc(Cl)cc1	0	59.7	58.0	0	0	0
CC(NS(=O)(=O)/C=C/c1ccccc1)C(=O)NCCc1ccc(S(N)(=O)=O)cc1 (stereo not given)	0	0	0	0	0	0
COCC(=O)Nc1ccccc1-c1ccccc1	0	45	0	0	0	0
CC(C)(C)c1cc(C(=O)C[n+]2ccc(C(=O)NCCCO)cc2)cc(C(C)(C)C)c1O	0	0	0	0	0	0
CCOc1ccc(N(CC(=O)Nc2ccc(C)c(C)c2)S(=O)(=O)c2c(C)noc2C)cc1	0	0	0	0	0	0
CCOC(=O)N1CCC(NC(=O)c2ccc3c(c2)ncn3C2CCCC2)CC1	0	0	0	0	76.9	0
Cc1oc(C(C)(C)C)cc1C(=O)Nc1ccc2c(c1)OCO2	0	0	0	0	0	0
Cc1ccc(C(C(=O)NC2CCCC2)N(C(=O)Cc2cccs2)c2ccc3c(c2)OCCO3)cc1 (stereo not given)	0	0	0	0	0	0
CCCCOc1cccc(C(=O)N(Cc2ccco2)C2CCS(=O)(=O)C2)c1 (stereo not given)	0	0	0	0	0	0
C=C(C)Cn1c(=O)c(NC(=O)c2ccccc2)c2n(c1=S)CCC2	0	0	0	41	0	0
CCOc1ccccc1N1CC(C(=O)Nc2cccc(S(=O)(=O)N3CCCCC3)c2)CC1=O (stereo not given)	0	0	0	0	0	0
CCn1c(C)nc2cc(C(=O)N/N=C/c3cccc(O)c3O)ccc21	0	0	0	0	0	0
CCOC(=O)NC(=O)CSc1nc2ccc(OCC)cc2[nH]1	0	0	0	0	0	0
CSCC[C@@H](C(=O)O)N1Cc2ccccc2C1=O	0	0	0	0	0	0
CCN1CCC(CNCc2cn(-c3ccc(OC)cc3)nc2-c2ccccc2Cl)C1 (stereo not given)	0	0	0	-	0	0
OCC(O)C1OC(Nc2ccc(Cl)cc2)C(O)C1O (stereo not given)	0	0	0	0	0	0
CC(=O)Nc1cccc(C(=O)/C=C/c2ccc(C)cc2)c1	0	0	0	61	0	0
Cc1ccc(-c2nnc3n2N=C(c2ccc(Br)cc2)CS3)cc1	0	0	53.4	0	0	0
CCCCCCSc1nnc(-c2cnn(-c3ccccc3)c2-n2cccc2)n1C	0	0	0	0	56	0
CCc1ccc(S(=O)(=O)ON2C(=O)c3ccccc3C2=O)cc1	0	0	0	0	0	60
COc1ccccc1NC(=O)N1CCCC1C(=O)NC1CCCCC1 (stereo not given)	0	0	0	0	0	53.6
CCOC(=O)c1cnc(SC2CCc3ccccc3C2=O)nc1N (stereo not given)	0	0	0	0	59.3	0
Cn1c(=O)c2c(nc(SCC(=O)N3CCc4ccccc43)n2Cc2ccc(F)cc2)n(C)c1=O	28	-	-	-	-	-
CCOc1ccc(NC(=O)c2ccc(CNc3c(N4CCCC4)c(=O)c3=O)cc2)cc1	0	0	0	0	0	41.1
O=C(C1=C[C@H](c2ccccc2)C[C@H](OCc2ccc(CO)cc2)O1)N1CCCCCCC1	0	0	0	0	0	0
SMILES	Furin inhibitor	FXIa inh 1536	FXIIa inh	KLK5 inh	m-calpain inh	Thrombin inh
COc1cccc2sc(N(C)c3ccccc3)nc12	0	0	0	0	0	0
COc1ccc(N(CN2C(=O)C3CC=CCC3C2=O)C(=O)c2ccco2)cc1 (stereo not given)	0	0	0	0	0	0
Cc1ccc(N(C(=O)CCl)C(C(=O)NC2CCCCC2)c2cccnc2)cc1C (stereo not given)	0	0	0	0	102.1	0
COC(=O)c1ccc(Cn2nc(C)c(Cl)c2C)o1	29	0	0	0	0	0
COc1ccc(-n2ncc(S(=O)(=O)c3ccccc3)c2-c2ccc(Cl)cc2)cc1	0	0	0	0	52.4	0
COc1cccc2sc(/N=C/N(C)C)nc12	0	0	46	0	0	0
COCc1c(C(=O)N/N=C/c2cccc3ccccc23)nnn1-c1nonc1N	0	0	0	0	0	0
O=C(NNC1=NCCCCC1)Nc1cccc(Cl)c1	0	46.6	41.6	0	0	40.1
COc1cc(C(N)=O)cc(Cl)c1OC	0	0	47	0	0	0
O=Cc1ccccc1Oc1ccccc1	0	0	0	0	0	0
CC(=O)c1c(N2CCC(C(N)=O)CC2)nc(=S)n(-c2ccccc2)c1C	0	0	0	45	0	0
O=C(Oc1ccc(=O)n(-c2ccccc2)n1)c1cccc(Cl)c1	0	68	0	0	0	0
CC(C)OCCCn1c(=S)[nH]c2cc3c(cc2c1=O)OCO3	0	0	0	45	0	44
Clc1ccc(-c2ccc(SCc3ccccn3)nn2)cc1	0	0	0	43.2	0	0
CCOC(=O)[C@H]1O[C@@H]1C(=O)N[C@@H](CC(C)C)C(=O)NCCC(C)C	-	-	-	-	97	-
CCc1ccc(NC(=O)c2noc(C(C)C)c2[N+](=O)[O-])cc1	0	0	0	-	0	0
Cc1ccccc1NNC(=O)C(=O)NNc1ccccc1C	0	0	0	50.2	0	0
Cc1cccc(C)c1-n1cccc1/C=C1\SC(=S)N(c2cccc(C(=O)O)c2)C1=O	0	0	0	-	111	0
CC(=O)Nc1ccc(S(=O)(=O)n2cnc3cc(C)c(C)cc32)cc1	0	0	0	92.1	0	104.4
Cc1cc(C)c(NC(=S)NC(=O)c2ccc(-c3ccccc3)cc2)c(C)c1	0	0	0	56.6	0	0
Cc1ccc(NC(=O)NCCN2C(=O)C3C4C=CC(C4)C3C2=O)cc1 (stereo not given)	0	0	0	0	0	0
COc1ccc(C(=O)NCCN2CCOCC2)cc1OC	30	0	0	0	0	0
Cc1ccccc1NC(=O)c1ccccc1NC(=O)Cc1cccc2ccccc12	0	0	0	0	0	0
CCN1C(=O)/C(=C/N(C(C)=O)c2ccccc2)N(c2ccccc2)C1=S	0	0	0	50	0	76
COc1ccc(N(C(=O)c2ccco2)S(=O)(=O)c2ccccc2)cc1	0	0	0	0	0	57.8
SMILES	Furin inhibitor	FXIa inh 1536	FXIIa inh	KLK5 inh	m-calpain inh	Thrombin inh
CCc1ccc[n+](-c2[nH]c(=O)sc2/C=N/N=C(\N)[O-])c1	0	42	0	0	0	0
Cc1ccc2cc(CCNC(=O)c3cc4ccccc4o3)c(=O)[nH]c2c1C	0	0	0	0	54.1	0
CC(Oc1ccccc1)C(=O)Nc1nnc(C2CCCCC2)s1 (stereo not given)	0	0	0	0	0	0
O=C(O)CCN1C(=O)C2C3c4ccccc4C(c4ccccc43)C2C1=O (stereo not given)	0	0	0	0	0	0
Cc1ccc(NC(=S)Nc2ccc(OC(F)F)c(Cl)c2)cc1F	0	0	0	0	0	0
COc1ccc(CN(C)CC(=O)Nc2cccc(S(N)(=O)=O)c2)c(OC)c1OC	0	0	0	0	0	0
